In ChEMBL document CHEMBL5214998, “Development of Macrocyclic PRMT5-Adaptor Protein Interaction Inhibitors” (J Med Chem, 2022):
One block for each compound: values may come before it. The source made the active and inactive calls. The rule behind the calls is not given here.

Tests used:
PRMT5/MEP50 complex [1] = target: T1, PRMT5/MEP50 complex (Homo sapiens, UniProt O14744); test: Binding affinity to PRMT5/MEP50 (unknown origin) assessed as inhibition constant by FITC- Competitive binding assay; type: protein-complex assay
T1 sequence (O14744 whole entry): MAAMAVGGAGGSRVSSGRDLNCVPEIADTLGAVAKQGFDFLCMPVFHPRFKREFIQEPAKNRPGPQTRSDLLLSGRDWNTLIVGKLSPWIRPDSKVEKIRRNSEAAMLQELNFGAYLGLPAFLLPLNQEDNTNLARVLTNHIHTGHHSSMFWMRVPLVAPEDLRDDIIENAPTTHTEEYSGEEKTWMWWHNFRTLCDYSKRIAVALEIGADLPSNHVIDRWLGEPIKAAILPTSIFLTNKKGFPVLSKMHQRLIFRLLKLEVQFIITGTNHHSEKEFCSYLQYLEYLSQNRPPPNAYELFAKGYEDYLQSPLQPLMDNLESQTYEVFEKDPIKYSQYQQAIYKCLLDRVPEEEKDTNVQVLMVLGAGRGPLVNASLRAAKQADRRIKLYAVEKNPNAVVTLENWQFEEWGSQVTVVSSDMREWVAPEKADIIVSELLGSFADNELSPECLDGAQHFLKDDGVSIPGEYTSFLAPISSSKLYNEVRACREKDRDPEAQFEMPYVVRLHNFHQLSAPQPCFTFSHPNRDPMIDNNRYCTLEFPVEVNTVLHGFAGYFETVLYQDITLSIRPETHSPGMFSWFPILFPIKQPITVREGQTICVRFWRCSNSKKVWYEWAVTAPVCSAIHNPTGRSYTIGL
T1 sequence (Q9BQA1 whole entry, further chain): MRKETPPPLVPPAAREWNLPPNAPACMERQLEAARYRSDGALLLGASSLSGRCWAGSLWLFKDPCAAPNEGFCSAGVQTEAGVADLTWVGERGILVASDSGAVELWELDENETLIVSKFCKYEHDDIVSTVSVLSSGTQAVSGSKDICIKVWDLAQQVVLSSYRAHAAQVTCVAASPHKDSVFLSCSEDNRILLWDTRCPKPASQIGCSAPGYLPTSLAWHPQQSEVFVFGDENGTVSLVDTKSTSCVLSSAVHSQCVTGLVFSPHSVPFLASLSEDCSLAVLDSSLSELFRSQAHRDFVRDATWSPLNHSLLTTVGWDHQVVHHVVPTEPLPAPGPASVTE
Method in brief: (§1)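 Competitive FP: 1 nM FITC-labeled tracer peptide with PRMT5-MEP50 (194 nM with tracer 50; 600 nM with tracer 21); unlabeled peptide titrated as two-fold dilutions in 50 mM HEPES, 250 mM NaCl, 1 mM TCEP, 0.01% Tween 20, pH 8.0; room temperature up to 1 h 45 min; read 485/535 nm; triplicate.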

[2] = Inhibition of full length human ICLN/PRMT5 (unknown origin) protein-protein interaction by fluorescence polarization assay
Flp-In-T-REx-293 [3] = test: Inhibition of PRMT5/RioK1 protein-protein interaction in human Flp-In-T-REx-293 cells over-expressed with GFP-PRMT5 at 50 uM incubated for 2 hrs by immunoprecipitation assay; type: cell-based
Method in brief: (§2)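 S100 extracts from induced Flp-In T-REx 293 cells expressing GFP-tagged proteins were treated with peptide at 50 µM (or DMSO) for 1 h at room temperature. GFP-Trap beads were then added for 2 h at 4 °C and washed. Co-purified PRMT5, MEP50, RioK1 and pICln were detected by immunoblot with fluorescent secondary antibodies.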

Flp-In-T-REx-293 [4] = test: Inhibition of PRMT5/RioK1 protein-protein interaction in human Flp-In-T-REx-293 cells over-expressed with GFP-RioK1 at 50 uM incubated for 2 hrs by immunoprecipitation assay; type: cell-based; method in brief: as §2
PRMT5/MEP50 complex [5] = target: T1, PRMT5/MEP50 complex; test: Inhibition of PRMT5/MEP50 (unknown origin) incubated for 1 to 2 hrs in presence of tracer 21 by competitive fluorescence polarization assay; type: protein-complex assay; method in brief: as §1
[6] = Stability in human U2OS cells assessed as half life incubated upto 24 hrs by HPLC analysis; type: ADME, cell-based; settings: U2OS cell lysate
PRMT5/MEP50 complex [7] = target: T1, PRMT5/MEP50 complex; test: Inhibition of PRMT5/MEP50 (unknown origin) incubated for 1 to 2 hrs in presence of tracer 50 by competitive fluorescence polarization assay; type: protein-complex assay; method in brief: as §1
PRMT5/MEP50 complex [8] = target: PRMT5/MEP50 complex (Homo sapiens, UniProt O14744+Q9BQA1); test: Binding affinity to PRMT5/MEP50 (unknown origin) assessed as dissociation constant by FITC- Competitive binding assay; type: protein-complex assay
Chain of PRMT5/MEP50 complex (Homo sapiens, UniProt O14744+Q9BQA1) (O14744 whole entry): as the sequence (O14744 whole entry) above
Chain of PRMT5/MEP50 complex (Homo sapiens, UniProt O14744+Q9BQA1) (Q9BQA1 whole entry): as the sequence (Q9BQA1 whole entry, further chain) above

Ki (PRMT5/MEP50 complex [1]): 1.8 µM
Compound: Ac-SRVVPGQFDDAD-NH2

IC50 [2]: 0.654 µM
Compound: CC(=O)N[C@H](C(=O)N1CCC[C@H]1C(=O)N[C@H]1CCCCC[C@@H](C(=O)N[C@@H](CC(=O)O)C(=O)N[C@@H](C)C(=O)N[C@@H](CC(C(=O)O)C(=O)O)C(N)=O)NC(=O)[C@H](Cc2ccc([N+](=O)[O-])cc2)NC(=O)[C@H](CCC(N)=O)NC1=O)C(C)C
inhibition (Flp-In-T-REx-293 [3]): Active | inhibition (Flp-In-T-REx-293 [4]): Active

Ki (PRMT5/MEP50 complex [1]): 0.862 µM | IC50 (PRMT5/MEP50 complex [5]): 2.49 µM | half-life [6]: 4.4 h | IC50 (PRMT5/MEP50 complex [7]): 5.3 µM
Compound: Ac-VPGQFDDAD-NH2

Kd (PRMT5/MEP50 complex [8]): > 2 µM
Compound: CC(=O)N[C@H](C(=O)N1CCC[C@H]1C(=O)N[C@H]1CCCCC[C@H](C(=O)N[C@@H](CC(=O)O)C(=O)N[C@@H](C)C(=O)N[C@@H](CC(=O)O)C(=O)N[C@@H](CCCCNC(=S)Nc2ccc3c(c2)C(=O)OC32c3ccc(O)cc3Oc3cc(O)ccc32)C(N)=O)NC(=O)[C@H](Cc2ccccc2)NC(=O)[C@H](CCC(N)=O)NC1=O)C(C)C

More lines, now with the values behind:

Compound: CC(C)[C@H](NC(=O)[C@H](CCCNC(=N)N)NC(=O)[C@H](CO)NC(=O)COCCOCCNC(=S)Nc1ccc2c(c1)C(=O)OC21c2ccc(O)cc2Oc2cc(O)ccc21)C(=O)N[C@H](C(=O)N1CCC[C@H]1C(=O)N[C@H]1CCCC[C@H](C(=O)N[C@@H](CC(=O)O)C(=O)N[C@@H](C)C(=O)N[C@@H](CC(=O)O)C(N)=O)NC(=O)[C@H](Cc2ccccc2)NC(=O)[C@H](CCC(N)=O)NC1=O)C(C)C
Kd (PRMT5/MEP50 complex [8]): > 2 µM

Compound: CC(C)[C@H](NC(=O)[C@H](CCCNC(=N)N)NC(=O)[C@H](CO)NC(=O)COCCOCCNC(=S)Nc1ccc2c(c1)C(=O)OC21c2ccc(O)cc2Oc2cc(O)ccc21)C(=O)N[C@H](C(=O)N1CCC[C@H]1C(=O)N[C@H]1CCNC(=O)C[C@H](C(=O)N[C@@H](CC(=O)O)C(=O)N[C@@H](C)C(=O)N[C@@H](CC(=O)O)C(N)=O)NC(=O)[C@H](Cc2ccccc2)NC(=O)[C@H](CCC(N)=O)NC1=O)C(C)C
Kd (PRMT5/MEP50 complex [8]): > 2 µM

Compound: CC(C)[C@H](NC(=O)[C@H](CCCNC(=N)N)NC(=O)[C@H](CO)NC(=O)COCCOCCNC(=S)Nc1ccc2c(c1)C(=O)OC21c2ccc(O)cc2Oc2cc(O)ccc21)C(=O)N[C@H](C(=O)N1CCC[C@H]1C(=O)N[C@H]1CNC(=O)C[C@H](C(=O)N[C@@H](CC(=O)O)C(=O)N[C@@H](C)C(=O)N[C@@H](CC(=O)O)C(N)=O)NC(=O)[C@H](Cc2ccccc2)NC(=O)[C@H](CCC(N)=O)NC1=O)C(C)C
Kd (PRMT5/MEP50 complex [8]): > 2 µM
